Data from ChEMBL document CHEMBL1125195, “Novel compounds possessing potent cAMP and cGMP phosphodiesterase inhibitory activity. Synthesis and cardiovascular effects of a series of imidazo[1,2-a]quinoxalinones and imidazo[1,5-a]quinoxalinones and their aza analogues” (J Med Chem, 1991).
pEC50, pIC50: −log10 of the molar value. Calls of active or inactive are those of the source. No cut-off for these calls is given here.

Tests used:
Canis familiaris [1] = test: Percent change heart rate after intravenous administration in anesthetized dogs at 0.3 mg/kg (NC<10%); format: functional, Canis lupus familiaris
Summary of the method: (§1)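 Anesthetized dogs, drug given intravenously at the stated dose. Percent change recorded in LV dP/dt (contractile force), heart rate and mean arterial pressure. Mean of at least four determinations; LV dP/dt ranges within ±10%.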

Canis familiaris [2] = test: (§2) Percent change in left ventricle contractile force in anesthetized dogs after intravenous administration at 3.0 mg/kg; format: functional, Canis lupus familiaris, Heart left ventricle; summary of the method: as §1
Canis familiaris [3] = test: Percent change heart rate after intravenous administration in anesthetized dogs at 1.0 mg/kg; format: functional, Canis lupus familiaris; summary of the method: as §1
Canis familiaris [4] = test: (§3) Percent change in mean arterial blood pressure after intravenous administration in anesthetized dogs at 3.0 mg/kg; format: functional, Canis lupus familiaris; summary of the method: as §1
Canis familiaris [5] = species: Canis familiaris; test: In vitro vascular relaxation in canine mesenteric veins precontracted with phenylephrine.; format: functional; conditions: Canis lupus familiaris, Mesenteric vein
Summary of the method: (§4)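 Isolated vessels in warm PSS. Arteries constricted with prostaglandin F2α, veins with phenylephrine. Cumulative drug challenges, each added after relaxation plateaued. Delta force is expressed as % of agonist actual force (total minus basal) and as % of maximal relaxation. EC50 is found by linear interpolation between the points bracketing 50% relaxation. Afterwards tissues were rinsed every 10 min, reconstricted, and challenged with acetylcholine (arteries) or thrombin (veins).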

Canis familiaris [6] = species: Canis familiaris; test: In vitro vascular relaxation in canine coronary arteries precontracted with prostaglandin F2alpha.; format: functional; conditions: Canis lupus familiaris; summary of the method: as §4
Canis familiaris [7] = test: (§5) Percent change in mean arterial blood pressure after intravenous administration in anesthetized dogs at 1.0 mg/kg; format: functional, Canis lupus familiaris; summary of the method: as §1
Canis familiaris [8] = test: (§6) Percent change in mean arterial blood pressure after intravenous administration in anesthetized dogs at 0.3 mg/kg; format: functional, Canis lupus familiaris; summary of the method: as §1
Canis familiaris [9] = test: (§7) Percent change in left ventricle contractile force in anesthetized dogs after intravenous administration at 0.3 mg/kg; format: functional, Canis lupus familiaris, Heart left ventricle; summary of the method: as §1
Canis familiaris [10] = test: Percent change in heart rate after intravenous administration in anesthetized dogs at 3.0 mg/kg (NC<10%); format: functional, Canis lupus familiaris; summary of the method: as §1
Mustela putorius furo = species: Mustela putorius furo; test: In vitro increase in contractile force in ferret papillary muscle strips (NR = not reached at 100 ug); format: functional, tissue-based; conditions: Muscle tissue
Summary of the method: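 Ferret papillary muscle contractile force measured in vitro; value is drug concentration (μM) giving a 20% rise in contractile force. Inotropic effect also tested with 1 μM propranolol coadministered. Mean of at least two determinations, ranges within ±10%.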

Canis familiaris [11] = test: (§8) Percent change in left ventricle contractile force in anesthetized dogs after intravenous administration at 1.0 mg/kg; format: functional, Canis lupus familiaris, Heart left ventricle; summary of the method: as §1
[12] = Inhibition of crude cAMP phosphodiesterase from canine […] (NR = no effect at 100 ug); set-up: species or system Canis lupus familiaris
Summary of the method: (§9)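 Crude PDEs from canine tissue homogenates: cAMP enzyme from cardiac tissue, cGMP enzyme from thoracic aorta. Value is drug concentration (μM) causing 50% inhibition. Mean of at least three determinations, ranges within ±10%.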

[13] = Inhibition of crude cGMP phosphodiesterase from canine thoracic aorta (NR = no effect at 100 ug); format: tissue-based, Canis lupus familiaris; summary of the method: as §9
[14] = Inhibition of crude cAMP phosphodiesterase from canine […]; set-up: species or system Canis lupus familiaris
Summary of the method: (§10)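 Crude homogenates: cAMP PDE from canine cardiac tissue, cGMP PDE from canine thoracic aorta. Value is drug concentration (μM) giving 50% inhibition. Mean of at least three determinations, ranges within ±10%.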

[15] = Inhibition of crude cGMP phosphodiesterase from canine thoracic aorta; format: tissue-based, Canis lupus familiaris; summary of the method: as §10
[16] = In vitro increase in contractile force in ferret papillary muscle strips.; format: functional, Mustela putorius furo, Muscle tissue
Summary of the method: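 Ferret papillary muscle; value is drug concentration (μM) giving a 20% rise in contractile force. Mean of at least two determinations, ranges within ±10%. Inotropic effect also tested with 1 μM propranolol co-administered. NR means not reached at 100 μM.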

[17] = Inhibition of crude cAMP phosphodiesterase from canine […] (NR = no effect at 100 uM); set-up: species or system Canis lupus familiaris; summary of the method: as §10
Canis familiaris [18] = test: Percent change in left ventricle contractile force in anesthetized dogs after intravenous administration at 0.1 mg/kg; format: functional, Canis lupus familiaris, Heart left ventricle
Canis familiaris [19] = test: as §6; format: functional, Canis lupus familiaris; remark: listed apart in the source
Canis familiaris [20] = test: Percent change in mean arterial blood pressure after intravenous administration in anesthetized dogs at 0.03 mg/kg (NC<10%); format: functional, organism-based; set-up: dose 0.03 mg/kg; conditions: Canis lupus familiaris
Canis familiaris [21] = test: as §7; format: functional, Canis lupus familiaris, Heart left ventricle; remark: listed apart in the source
Canis familiaris [22] = test: Percent change in heart rate after intravenous administration in anesthetized dogs at 0.3 mg/kg; format: functional, Canis lupus familiaris
Canis familiaris [23] = test: Percent change in mean arterial blood pressure after intravenous administration in anesthetized dogs at 0.1 mg/kg; format: functional, Canis lupus familiaris
Canis familiaris [24] = test: Percent change in heart rate after intravenous administration in anesthetized dogs at 0.1 mg/kg; format: functional, Canis lupus familiaris
Canis familiaris [25] = test: Percent change in left ventricle contractile force in anesthetized dogs after intravenous administration at 0.03 mg/kg; format: functional, Canis lupus familiaris, Heart left ventricle
[26] = Inhibition of crude cGMP phosphodiesterase from canine thoracic aorta (NR = no effect at 100 uM); format: tissue-based, Canis lupus familiaris; summary of the method: as §10
Canis familiaris [27] = test: Percent change in heart rate in anesthetized dogs after intravenous administration at 0.03 mg/kg; format: functional, Canis lupus familiaris
Canis familiaris [28] = test: Percent change in heart rate after intravenous administration in anesthetized dogs at 3.0 mg/kg; format: functional, Canis lupus familiaris
Canis familiaris [29] = test: (§11) Percent change in mean arterial blood pressure after intravenous administration in anesthetized dogs at 1.0 mg/kg (NC<10%); format: functional, organism-based; set-up: dose 1 mg/kg; conditions: Canis lupus familiaris
Canis familiaris [30] = test: as §2; format: functional, Canis lupus familiaris, Heart left ventricle; remark: listed apart in the source
Canis familiaris [31] = test: Percent change in heart rate after intravenous administration in anesthetized dogs at 1.0 mg/kg; format: functional, Canis lupus familiaris
Canis familiaris [32] = test: as §3; format: functional, Canis lupus familiaris; remark: listed apart in the source
Canis familiaris [33] = test: as §8; format: functional, Canis lupus familiaris, Heart left ventricle; remark: listed apart in the source
Canis familiaris [34] = test: Percent change in mean arterial blood pressure after intravenous administration in anesthetized dogs at 0.3 mg/kg (NC<10%); format: functional, organism-based; set-up: dose 0.3 mg/kg; conditions: Canis lupus familiaris
Canis familiaris [35] = test: Percent change in mean arterial blood pressure after intravenous administration in anesthetized dogs at 0.1 mg/kg (NC<10%); format: functional, Canis lupus familiaris
Canis familiaris [36] = test: as §11; format: functional, Canis lupus familiaris
Canis familiaris [37] = test: Percent change heart rate after intravenous administration in anesthetized dogs at 0.1 mg/kg; format: functional, Canis lupus familiaris
Canis familiaris [38] = test: Percent change in heart rate after intravenous administration in anesthetized dogs at 0.1 mg/kg (NC<10%); format: functional, organism-based; set-up: dose 0.1 mg/kg; conditions: Canis lupus familiaris
Canis familiaris [39] = test: as §5; format: functional, Canis lupus familiaris; remark: listed apart in the source
Canis familiaris [40] = test: Percent change in heart rate after intravenous administration in anesthetized dogs at 0.3 mg/kg (NC<10%); format: functional, organism-based; set-up: dose 0.3 mg/kg; conditions: Canis lupus familiaris
Canis familiaris [41] = test: Percent change in heart rate after intravenous administration in anesthetized dogs at 1.0 mg/kg (NC<10%); format: functional, organism-based; set-up: dose 1 mg/kg; conditions: Canis lupus familiaris
Canis familiaris [42] = test: Percent change in left ventricle contractile force in anesthetized dogs after intravenous administration at 0.3 mg/kg (NC <10%); format: functional, organism-based; set-up: dose 0.3 mg/kg; conditions: Canis lupus familiaris, Heart left ventricle

SMILES	pEC50 (Canis familiaris [5])	pEC50 (Canis familiaris [6])	pIC50 [14]	pIC50 [15]	CFC20 [16] [µM]	other results
O=[N+]([O-])OCC(CO[N+](=O)[O-])O[N+](=O)[O-] [NITROGLYCERIN]	8.15	8.00				Delta (Canis familiaris [1]): <10%; Delta (Canis familiaris [2]): -17%; Delta (Canis familiaris [3]): <10%; Delta (Canis familiaris [4]): -39%; Delta (Canis familiaris [7]): -30%; Delta (Canis familiaris [8]): -20%; Delta (Canis familiaris [9]): -9%; Delta (Canis familiaris [10]): <10%; CFC20 (Mustela putorius furo): inactive; Delta (Canis familiaris [11]): -14%; IC50 [12]: Not Active; IC50 [13]: Not Active
Cc1nccn1-c1ccc2nc(O)c3cnc(C)n3c2n1	5.70	4.62	6.00	5.52	0.4	
CCc1nc(C)c2c(O)nc3ccc(N4CCOCC4)cc3n12	7.30	6.15	6.10	6.05	0.5	
CCc1nc(C)c2c(N)nc3ccccc3n12	5.47	4.96	4.66	4.42		
CCc1nccn1-c1ncnc2c1nc(O)c1cnc(CC)n12	4.64	4.23		4.85		IC50 [17]: Not reached
Cc1[nH]c(=O)c(C#N)cc1-c1ccncc1 [MILRINONE]	6.15	5.80	5.22		0.5	Delta (Canis familiaris [18]): 58%; Delta (Canis familiaris [19]): -33%; Delta (Canis familiaris [20]): <10% change from control; Delta (Canis familiaris [21]): 82%; Delta (Canis familiaris [22]): 34%; Delta (Canis familiaris [23]): -15%; Delta (Canis familiaris [24]): 20%; Delta (Canis familiaris [25]): 31%; IC50 [26]: Not reached; Delta (Canis familiaris [27]): 12%
CCc1nc(C)c2c(O)nc3ccccc3n12	6.10	5.77	5.70	6.40	0.2	Delta (Canis familiaris [28]): 65%; Delta (Canis familiaris [29]): <10% change from control; Delta (Canis familiaris [30]): 135%; Delta (Canis familiaris [31]): 42%; Delta (Canis familiaris [32]): -40%; Delta (Canis familiaris [21]): 39%; Delta (Canis familiaris [22]): 22%; Delta (Canis familiaris [33]): 85%; Delta (Canis familiaris [34]): <10% change from control
Cc1nccn1-c1ccc2nc(O)c3cnc(C)n3c2c1	5.96	5.26	5.22	4.62	1.2	
CCc1nc(C)cn1-c1ccc2nc(O)c3c(C)nc(CC)n3c2c1	7.00	6.30	6.40	6.52	1	
CC(C)Cn1c(=O)n(C)c(=O)c2nc[nH]c21 [ISOBUTYLMETHYLXANTHINE]	6.00	5.26	4.70	4.55	1.5	Delta (Canis familiaris [18]): 25%; Delta (Canis familiaris [3]): 45%; Delta (Canis familiaris [35]): <10%; Delta (Canis familiaris [22]): 32%; Delta (Canis familiaris [36]): <10%; Delta (Canis familiaris [7]): -18%; Delta (Canis familiaris [9]): 41%; Delta (Canis familiaris [37]): 17%; Delta (Canis familiaris [11]): 69%
Cc1ncc2c(O)nc3ccccc3n12	5.55	4.31	4.80	4.57	2.1	
Cc1ncc2c(O)nc3ccc(-n4ccnc4)cc3n12	5.55	4.52	5.10	4.72	2	
CCc1ncc2c(O)nc3cccnc3n12	6.30	6.52	6.00	5.15	0.1	Delta (Canis familiaris [18]): 31%; Delta (Canis familiaris [19]): -25%; Delta (Canis familiaris [31]): 50%; Delta (Canis familiaris [21]): 40%; Delta (Canis familiaris [22]): 30%; Delta (Canis familiaris [23]): -17%; Delta (Canis familiaris [38]): <10% change from control; Delta (Canis familiaris [39]): -40%; Delta (Canis familiaris [33]): 76%
CCc1nc(C)c2c(=O)n(C)c3ccccc3n12	5.42	4.92	4.74	4.77	2.3	
CCc1ncc2c(O)nc3ccncc3n12	5.66	5.28	5.30	5.30	0.3	
Oc1nc2ccc(-n3ccnc3)cc2n2ccnc12	5.51	4.55	5.22	4.89	3.1	
Oc1nc2ccc(-n3ccnc3)nc2n2ccnc12	5.03	4.85	5.30	4.41	0.5	
CCc1nc(C)c2c(O)nc3ccc(-n4ccnc4)cc3n12	6.40	5.77	5.70	5.40	0.6	
Oc1nc2cccnc2n2ccnc12	5.00	4.96	4.36	4.57	2.2	Delta (Canis familiaris [28]): 24%; Delta (Canis familiaris [29]): <10% change from control; Delta (Canis familiaris [40]): <10% change from control; Delta (Canis familiaris [30]): 81%; Delta (Canis familiaris [32]): -40%; Delta (Canis familiaris [41]): <10% change from control; Delta (Canis familiaris [33]): 42%; Delta (Canis familiaris [42]): <10% change from control; Delta (Canis familiaris [34]): <10% change from control
Cc1cn2c(n1)c(O)nc1ccccc12	6.40	5.29	4.38	4.44	11	
CCc1ncc2c(O)nc3ccc(-n4ccnc4)cc3n12	6.52	5.28	5.70	5.52	1.2	
Oc1nc2ccccc2n2ccnc12			4.31	4.36	10	
